Bioassay records from PubChem BioAssay.
Only some compounds are listed: those with a hit (about 2.8% of all), similar ones and a draw of the others.
DENV2 CPE – DENV2-induced cell death inhibition; DENV2-infected cells, cytopathic effect rescue, plate reader; AID 651640; CPE inhibition, % at 9.99 µM; hit rate 1.7% among 350,000; in the data active = CPE inhibition above about 20%, passing the limit was not always enough; inconclusive = no clear call, values can overlap the other calls; tested in BHK-21 cells;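 note: 0% = median of neutral control wells and 100% = median of positive control wells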
SIRT5 inh – blocks human SIRT5 desuccinylation of peptide; Purified SirT5, succinyl-peptide AMC, trypsin-coupled fluorescence; hit rate 1.1% among 330,000; Q9NXA8; inhibition, % at 15 µM; in the data active = inhibition above about 15%; inconclusive = no clear call, values can overlap the other calls
E-sel inducer – induces E-selectin expression in human endothelial cells; hit rate 0.37% among 260,000; activation, % at 7.58 µM; AID 686992; HUVEC E-selectin immunofluorescence imaging; normalized: neutral wells 0, TNF-alpha wells 100; P16581;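 active = mean E-selectin-positive cell signal at least 10% of the positive control, reached in at least 60% of replicates, without over 20% cell loss; inconclusive = no rule given, readout overlaps actives, possibly toxicity-flagged; inactive = the rest, including those meeting only one limit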
Target sequence (P16581 whole entry, looked up): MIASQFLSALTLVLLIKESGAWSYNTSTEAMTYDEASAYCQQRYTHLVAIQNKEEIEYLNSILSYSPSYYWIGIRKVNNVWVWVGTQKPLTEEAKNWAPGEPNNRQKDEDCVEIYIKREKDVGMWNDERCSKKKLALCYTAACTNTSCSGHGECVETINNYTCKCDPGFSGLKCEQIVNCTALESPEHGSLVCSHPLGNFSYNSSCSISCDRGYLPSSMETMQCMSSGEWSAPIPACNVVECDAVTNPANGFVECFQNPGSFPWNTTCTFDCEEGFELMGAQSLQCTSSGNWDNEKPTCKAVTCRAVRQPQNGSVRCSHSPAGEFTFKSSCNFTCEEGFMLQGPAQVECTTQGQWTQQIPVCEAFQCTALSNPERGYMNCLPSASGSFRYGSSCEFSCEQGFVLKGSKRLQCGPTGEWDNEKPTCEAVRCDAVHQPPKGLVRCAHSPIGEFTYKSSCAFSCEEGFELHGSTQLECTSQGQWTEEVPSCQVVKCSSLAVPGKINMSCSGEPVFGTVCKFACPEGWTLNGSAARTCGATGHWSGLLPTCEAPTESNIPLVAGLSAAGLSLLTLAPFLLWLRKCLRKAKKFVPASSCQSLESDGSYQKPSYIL
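System: HUVEC / Compound: single concentration / Signal: immunofluorescence imaging / Read-out: percent E-selectin-positive cells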
Starred values were filed as active, the others as inactive; ? = inconclusive; . = no result given; ! = a repeat was not active.

SMILES | DENV2 CPE | SIRT5 inh | E-sel inducer
CC(C)CC#Cc1ccc([C@@H]2[C@@H](CO)N3CCCCN(C(=O)c4ccc5c(c4)OCO5)C[C@H]23)cc1 | 17.5 | 1.6 | -0.3
C[C@H](CO)N1C[C@H](C)[C@@H](CN(C)S(C)(=O)=O)Oc2ccc(NC(=O)Nc3ccccc3)cc2C1=O | 88.5*! | -0.6 | 0.1
COc1ccc(S(=O)(=O)N(C)C[C@@H]2OCCCC[C@H](C)Oc3ccc(NS(=O)(=O)c4ccc(C)cc4)cc3C(=O)N([C@@H](C)CO)C[C@@H]2C)cc1 | 14.6 | 20.2* | -0.2
CC(C)CC#Cc1ccc2c(c1)O[C@@H](CN(C)C)[C@H](C)CN([C@H](C)CO)S2(=O)=O | 9.7 | 0.3 | -0.2
CC(C)CC#Cc1ccc2c(c1)O[C@@H](CN(C)C(=O)Nc1ccccc1)[C@H](C)CN([C@H](C)CO)S2(=O)=O | 1.2 | 3.2 | -0.5
CO[C@@H]1CN(C)C(=O)c2ccc(NC(=O)CC(F)(F)F)cc2OC[C@@H](C)N(C(=O)C2CCOCC2)C[C@@H]1C | 24.1* | . | 0.1
CCOC(=O)C(C(=O)OCC)C(Nc1ccccc1)c1ccccc1 (stereo unspecified) | -2.9 | -8.0 | 2.7
Cc1ccc(S(=O)(=O)Nc2ccc3c(c2)C(=O)N([C@@H](C)CO)C[C@@H](C)[C@@H](CN(C)C(=O)NC(C)C)OCCCC[C@@H](C)O3)cc1 | 0.0 | 2.9 | -0.1
CNC[C@H]1Oc2ccc(NC(=O)CCN3CCOCC3)cc2C(=O)N([C@@H](C)CO)C[C@@H]1C | . | . | -0.1
C/C=C/c1ccc([C@H]2[C@@H](CO)N(CC3CCCCC3)[C@@H]2CNC(C)C)cc1 | -4.2 | 19.5* | 0.3
C[C@@H]1CN([C@H](C)CO)C(=O)Cc2cc(NC(=O)Cc3ccccc3)ccc2O[C@@H]1CN(C)Cc1ccc(Oc2ccccc2)cc1 | -1.7 | 13.6 | -8.3
COc1ccc(S(=O)(=O)N(C)C[C@@H]2Oc3c(NS(=O)(=O)c4ccc(Cl)cc4)cccc3C(=O)N([C@@H](C)CO)C[C@H]2C)cc1 | -3.2 | . | -0.1
c1ccc2c(C[C@@H]3CNCCN3CCCCC3CCCCC3)cccc2c1 | 23.8* | -2.4 | 0.0
CC1CCC(NC(=O)COC(=O)CSc2ccc(C(N)=O)cc2[N+](=O)[O-])CC1 (stereo unspecified) | -0.2 | -0.3 | .
C[C@@H]1CCCCO[C@H](CN(C)Cc2ccc(C(F)(F)F)cc2)[C@@H](C)CN([C@H](C)CO)C(=O)c2cc(NS(=O)(=O)c3ccc(Cl)cc3)ccc2O1 | -2.7 | -0.7 | 0.1
COc1cccc(-c2ccc3c(c2)[C@H]2[C@H](CCN2S(=O)(=O)c2ccccc2C)[C@H](CO)N3C)c1 | -0.7 | 6.8 | -0.5
Cc1ccccc1-c1ccc([C@H]2[C@@H](CO)N3CCCCN(C(=O)Nc4cccc(F)c4)C[C@H]23)cc1 | 45.1* | 0.4 | .
Cc1ccc(S(=O)(=O)Nc2ccc3c(c2)CC(=O)N([C@H](C)CO)C[C@H](C)[C@H](CN(C)C(=O)Nc2c(C)noc2C)O3)cc1 | -9.4 | 7.9 | -0.2
CCCC#Cc1ccc2c(c1)O[C@H](CN(C)S(=O)(=O)c1cccc(OC)c1)[C@H](C)CN([C@H](C)CO)S2(=O)=O | -0.3 | 17.3*! | -0.1
COc1ccc(CN(C)C[C@@H]2Oc3ccc(NC(=O)C4CCCCC4)cc3C(=O)N([C@@H](C)CO)C[C@@H]2C)cc1 | 37.6* | -3.7 | -0.4
C[C@@H]1CN([C@@H](C)CO)C(=O)Cc2cc(NS(C)(=O)=O)ccc2O[C@@H]1CN(C)C(=O)NC1CCCCC1 | -16.5 | 2.2 | -12.8
C[C@H]1CN([C@@H](C)CO)S(=O)(=O)c2ccc(-c3ccncc3)cc2O[C@H]1CN(C)C(=O)C1CCC1 | . | . | 0.8
COCCNC(=O)c1cc2cc3ccc(OC)cc3nc2o1 | 25.3* | -108.7 | 0.0
COc1cccc2c1C(=O)c1c(O)c3c(c(O)c1C2=O)C[C@](O)(C(C)=O)C[C@H]3O[C@@H]1C[C@@H](N)[C@@H](O)[C@@H](C)O1 | -24.3 | -2.2 | 146.0*
COc1ccccc1-n1c(-c2ccccc2)c[n+]2c1CCc1ccccc1-2 | 9.4 | 111.9*! | -0.1
SMILES | DENV2 CPE | SIRT5 inh | E-sel inducer
O=C(NC[C@H]1N[C@H](CO)[C@@H]1c1ccc(C2=CCCCC2)cc1)c1ccccc1 | -17.8 | . | 0.3
CC1CN(S(=O)(=O)c2ccc(F)cc2)C(C)N1C(=O)N1CCOCC1 (stereo unspecified) | -3.8 | -1.4 | 26.3*
COc1ccc(C#Cc2ccc([C@H]3[C@H](CO)N4CCCCN(C(=O)c5ccncc5)C[C@@H]34)cc2)cc1 | 47.4* | 3.7 | -0.6
C[C@H](CO)N1C[C@H](C)[C@@H](CN(C)S(=O)(=O)c2ccc(F)cc2)OCCCC[C@H](C)Oc2ccc(NC(=O)c3ccccc3)cc2C1=O | 4.6 | 7.6 | 0.0
Nc1ccc(-c2c3ccc(=O)cc-3oc3cc(O)ccc23)cc1C(=O)O | 5.5 | 18.8* | .
CCCN1C[C@@H](C)[C@@H](OC)CN(C)C(=O)c2cc(NC(=O)c3cccc(F)c3)ccc2OC[C@H]1C | -9.8 | 4.7 | 0.1
O=C(C[C@@H]1CC[C@@H]2[C@H](COC[C@@H](O)CN2Cc2cc(F)ccc2F)O1)NCc1ccc(Oc2ccccc2)cc1 | 1.1 | . | -0.2
CC(C)CC#Cc1ccc2c(c1)O[C@@H](CN(C)S(=O)(=O)c1cccc(F)c1)[C@@H](C)CN([C@@H](C)CO)S2(=O)=O | 9.4 | 19.6* | .
OCCN1CCN(c2ncnc3c2ncn3[C@H]2CN(Cc3ccc(Cl)cc3)C[C@@H](CO)O2)CC1 | -7.4 | -1.2 | -0.1
CC(=O)N(C)C[C@H]1Oc2cc(C#CC(C)(C)O)ccc2S(=O)(=O)N([C@H](C)CO)C[C@@H]1C | 1.3 | 2.2 | -0.1
CC1(c2nnnn2Cc2ccccc2)CCC(=O)N1Cc1cccnc1 (stereo unspecified) | 0.9 | . | 0.0
Cn1c(=O)c2nc(Cl)c(-c3ccccc3)nc2n(C)c1=O | 54.6* | . | .
C=CCOC(=O)[C@H]1[C@@H]2C(=O)O[C@@H](c3ccccc3)[C@@H](c3ccccc3)N2[C@@H](c2ccc(OCCOC(=O)[C@H]3C[C@H]4C(=O)N[C@@H](Cc5ccccc5)C(=O)N4[C@H]3c3ccc(O)cc3)cc2)[C@]12C(=O)Nc1ccc(I)cc12 | -0.2 | 8.4 | .
C[C@H]1CN([C@@H](C)CO)C(=O)c2cc(-c3cccc(C#N)c3)cnc2O[C@@H]1CN(C)Cc1ccccc1 | ? | -3.0 | 0.1
Cc1ccsc1C(=O)NNC(=O)CCN1CCN(c2ccccc2)CC1 | -6.2 | 18.8* | .
N#C[C@H]1[C@@H](c2ccc(C3=CCCCC3)cc2)[C@H](CO)N1C(=O)NC1CCCCC1 | -6.3 | -1.2 | 0.2
CO[C@H]1CN(C)C(=O)c2cc(NC(=O)Nc3ccccc3Cl)ccc2OC[C@H](C)NC[C@@H]1C | -3.2 | 1.4 | -0.2
COc1ccc(NC(=O)N(C)C[C@H]2Oc3c(NC(=O)Nc4ccccc4)cccc3C(=O)N([C@@H](C)CO)C[C@H]2C)cc1 | -4.2 | 6.3 | -0.1
